Experimental data from ChEMBL document CHEMBL4330143, “Maximizing ER-α Degradation Maximizes Activity in a Tamoxifen-Resistant Breast Cancer Model: Identification of GDC-0927” (ACS Med Chem Lett, 2019).
Active and inactive are the calls of the source. The rule behind the calls is not given here.

Assays:
Cytochrome P450 2D6 = Cytochrome P450 2D6 (Homo sapiens, UniProt P10635); assay: Competitive inhibition of CYP2D6 (unknown origin); assay type: ADME
Cytochrome P450 3A4 = Cytochrome P450 3A4 (Homo sapiens, UniProt P08684); assay: Competitive inhibition of CYP3A4 (unknown origin); assay type: ADME
Sequence of Cytochrome P450 3A4 (P08684 whole entry): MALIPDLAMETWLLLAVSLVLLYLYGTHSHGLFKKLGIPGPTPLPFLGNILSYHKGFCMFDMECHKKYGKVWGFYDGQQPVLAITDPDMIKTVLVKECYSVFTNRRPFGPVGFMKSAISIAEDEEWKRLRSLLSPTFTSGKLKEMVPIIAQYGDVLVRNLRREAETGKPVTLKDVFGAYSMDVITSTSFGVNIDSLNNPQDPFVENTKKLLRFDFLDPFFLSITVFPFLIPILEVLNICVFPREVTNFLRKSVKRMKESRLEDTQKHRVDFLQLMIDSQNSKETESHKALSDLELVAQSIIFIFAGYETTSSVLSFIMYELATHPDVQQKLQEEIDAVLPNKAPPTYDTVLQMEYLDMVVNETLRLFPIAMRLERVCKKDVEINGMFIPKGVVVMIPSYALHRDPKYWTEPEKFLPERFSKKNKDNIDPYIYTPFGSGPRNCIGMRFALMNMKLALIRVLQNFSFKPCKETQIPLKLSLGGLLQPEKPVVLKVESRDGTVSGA

[1] = target: T1, Mineralocorticoid receptor (Homo sapiens) (UniProt P08235); assay: Antagonist activity at MR (unknown origin) by transcriptional reporter assay
T1 sequence (whole entry): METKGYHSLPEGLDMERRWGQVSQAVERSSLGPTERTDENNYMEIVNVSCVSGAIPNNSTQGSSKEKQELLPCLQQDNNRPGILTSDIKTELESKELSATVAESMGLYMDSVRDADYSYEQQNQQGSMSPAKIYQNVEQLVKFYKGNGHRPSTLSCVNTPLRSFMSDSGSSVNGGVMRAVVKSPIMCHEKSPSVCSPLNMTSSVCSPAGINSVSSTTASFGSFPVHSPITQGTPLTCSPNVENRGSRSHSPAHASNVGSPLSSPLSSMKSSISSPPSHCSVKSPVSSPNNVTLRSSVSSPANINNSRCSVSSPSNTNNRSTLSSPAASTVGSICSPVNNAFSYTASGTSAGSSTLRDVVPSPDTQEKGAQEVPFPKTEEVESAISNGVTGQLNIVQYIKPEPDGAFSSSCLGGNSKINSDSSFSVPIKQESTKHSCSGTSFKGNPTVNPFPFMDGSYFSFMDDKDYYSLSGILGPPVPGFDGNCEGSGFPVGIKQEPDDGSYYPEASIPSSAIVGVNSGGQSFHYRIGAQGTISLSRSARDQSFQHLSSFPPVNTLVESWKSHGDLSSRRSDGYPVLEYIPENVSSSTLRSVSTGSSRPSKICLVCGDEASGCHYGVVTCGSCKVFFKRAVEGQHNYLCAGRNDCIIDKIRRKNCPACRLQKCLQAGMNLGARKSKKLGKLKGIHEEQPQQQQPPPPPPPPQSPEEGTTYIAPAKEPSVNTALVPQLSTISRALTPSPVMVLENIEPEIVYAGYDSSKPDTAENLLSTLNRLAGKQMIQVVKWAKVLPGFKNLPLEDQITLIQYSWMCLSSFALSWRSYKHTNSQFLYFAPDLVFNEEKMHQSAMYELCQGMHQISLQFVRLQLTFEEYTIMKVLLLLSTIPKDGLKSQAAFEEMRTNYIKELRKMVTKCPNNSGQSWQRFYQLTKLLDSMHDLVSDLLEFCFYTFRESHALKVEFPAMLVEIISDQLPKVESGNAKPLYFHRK

[2] = Genotoxicity in Salmonella typhimurium TA100 by Ames test; assay type: toxicity; settings: salmonella enterica subsp. enterica serovar […]
MCF7 = assay: Antiproliferative activity against human MCF7 cells after 5 days by CellTiter-Glo assay; settings: MCF7, 120 h
[3] = target: Voltage-gated inwardly rectifying potassium channel KCNH2 (Homo sapiens, UniProt Q12809); assay: Inhibition of human ERG by patch clamp method
Sequence of Voltage-gated inwardly rectifying potassium channel KCNH2 (Q12809 whole entry): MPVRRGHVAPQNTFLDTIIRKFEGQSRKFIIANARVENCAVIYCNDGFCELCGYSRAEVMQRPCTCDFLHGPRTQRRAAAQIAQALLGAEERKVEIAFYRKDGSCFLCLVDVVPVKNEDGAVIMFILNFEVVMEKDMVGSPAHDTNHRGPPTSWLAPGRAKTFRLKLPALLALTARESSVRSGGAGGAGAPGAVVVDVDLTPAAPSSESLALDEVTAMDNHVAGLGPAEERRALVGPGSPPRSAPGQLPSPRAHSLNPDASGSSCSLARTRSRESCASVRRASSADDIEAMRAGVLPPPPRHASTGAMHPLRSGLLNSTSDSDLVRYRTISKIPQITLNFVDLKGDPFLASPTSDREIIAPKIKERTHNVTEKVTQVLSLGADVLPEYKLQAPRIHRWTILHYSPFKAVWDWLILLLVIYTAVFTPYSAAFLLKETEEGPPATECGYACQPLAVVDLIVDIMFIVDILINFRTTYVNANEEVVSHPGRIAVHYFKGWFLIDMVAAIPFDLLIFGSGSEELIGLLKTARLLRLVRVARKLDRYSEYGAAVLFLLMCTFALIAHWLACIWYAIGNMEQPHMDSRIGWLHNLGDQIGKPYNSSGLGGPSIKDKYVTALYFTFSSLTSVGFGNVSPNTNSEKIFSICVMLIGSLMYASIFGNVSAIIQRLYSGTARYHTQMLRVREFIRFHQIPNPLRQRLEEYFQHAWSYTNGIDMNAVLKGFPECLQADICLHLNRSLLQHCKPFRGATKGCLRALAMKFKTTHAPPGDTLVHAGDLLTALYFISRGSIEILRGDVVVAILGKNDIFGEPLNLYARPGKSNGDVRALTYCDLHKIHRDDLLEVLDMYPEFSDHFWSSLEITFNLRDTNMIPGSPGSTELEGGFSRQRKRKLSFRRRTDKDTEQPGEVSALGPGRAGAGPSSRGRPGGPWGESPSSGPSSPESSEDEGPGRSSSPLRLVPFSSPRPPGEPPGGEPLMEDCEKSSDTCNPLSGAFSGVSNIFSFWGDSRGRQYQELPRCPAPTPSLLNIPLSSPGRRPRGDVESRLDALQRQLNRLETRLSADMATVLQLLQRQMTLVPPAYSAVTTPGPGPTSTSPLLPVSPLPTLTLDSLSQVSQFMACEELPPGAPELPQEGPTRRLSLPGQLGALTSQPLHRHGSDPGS

[4] = target: T1, Mineralocorticoid receptor (Homo sapiens); assay: Agonist activity at MR (unknown origin) by transcriptional reporter assay
[5] = target: T2, Glucocorticoid receptor (Homo sapiens) (UniProt P04150); assay: Agonist activity at GR (unknown origin) by transcriptional reporter assay
T2 sequence (whole entry): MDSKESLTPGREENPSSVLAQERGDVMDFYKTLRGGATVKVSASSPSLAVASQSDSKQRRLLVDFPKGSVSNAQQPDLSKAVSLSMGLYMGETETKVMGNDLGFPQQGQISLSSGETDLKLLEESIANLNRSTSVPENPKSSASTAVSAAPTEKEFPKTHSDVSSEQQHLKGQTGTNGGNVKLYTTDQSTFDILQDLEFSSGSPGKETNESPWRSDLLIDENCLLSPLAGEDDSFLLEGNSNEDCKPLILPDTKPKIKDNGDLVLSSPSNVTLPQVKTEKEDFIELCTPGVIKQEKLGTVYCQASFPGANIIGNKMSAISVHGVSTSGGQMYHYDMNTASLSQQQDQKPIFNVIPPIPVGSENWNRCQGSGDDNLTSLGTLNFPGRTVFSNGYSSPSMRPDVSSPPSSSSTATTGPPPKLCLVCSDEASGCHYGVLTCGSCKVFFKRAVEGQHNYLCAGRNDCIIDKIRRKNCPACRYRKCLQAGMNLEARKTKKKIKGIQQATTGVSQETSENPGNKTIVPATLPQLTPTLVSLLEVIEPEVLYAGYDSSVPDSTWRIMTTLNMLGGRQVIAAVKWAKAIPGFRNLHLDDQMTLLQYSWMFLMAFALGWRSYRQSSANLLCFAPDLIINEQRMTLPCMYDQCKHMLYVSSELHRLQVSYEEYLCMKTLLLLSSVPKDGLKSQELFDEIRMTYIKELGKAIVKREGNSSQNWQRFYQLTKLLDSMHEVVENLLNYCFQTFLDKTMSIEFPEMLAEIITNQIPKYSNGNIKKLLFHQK

Rattus norvegicus = assay: In vivo inverse agonist activity at ERalpha in CD-IGS rat assessed as decrease in uterine weight at 10 mg/kg, po for 3 consecutive days measured at 24 hrs post last dose; assay type: functional, organism-based
How it was run: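 Rat uterine wet weight assay run in agonist mode, with no ethynyl estradiol added. Oral dosing at 10 mg/kg for 3 days. Uterine weights compared with those of vehicle-treated animals.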

[6] = Cmax in nude mouse xenografted with tamoxifen-resistant human MCF7 cells at 100 mg/kg, po daily for 28 days measured on day 28 post last dose; assay type: ADME, organism-based; design: dose 100 mg/kg, route oral; settings: in vivo
How it was run: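 Tamoxifen-resistant MCF-7 xenograft mice carrying subcutaneous 0.72 mg estradiol pellets. Plasma pharmacokinetics sampled on day 28 of the study, at take-down.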

Cytochrome P450 1A2 = target: T3, Cytochrome P450 1A2 (Homo sapiens, UniProt P05177); assay: Competitive inhibition of CYP1A2 (unknown origin); assay type: ADME
T3 sequence (P05177 whole entry): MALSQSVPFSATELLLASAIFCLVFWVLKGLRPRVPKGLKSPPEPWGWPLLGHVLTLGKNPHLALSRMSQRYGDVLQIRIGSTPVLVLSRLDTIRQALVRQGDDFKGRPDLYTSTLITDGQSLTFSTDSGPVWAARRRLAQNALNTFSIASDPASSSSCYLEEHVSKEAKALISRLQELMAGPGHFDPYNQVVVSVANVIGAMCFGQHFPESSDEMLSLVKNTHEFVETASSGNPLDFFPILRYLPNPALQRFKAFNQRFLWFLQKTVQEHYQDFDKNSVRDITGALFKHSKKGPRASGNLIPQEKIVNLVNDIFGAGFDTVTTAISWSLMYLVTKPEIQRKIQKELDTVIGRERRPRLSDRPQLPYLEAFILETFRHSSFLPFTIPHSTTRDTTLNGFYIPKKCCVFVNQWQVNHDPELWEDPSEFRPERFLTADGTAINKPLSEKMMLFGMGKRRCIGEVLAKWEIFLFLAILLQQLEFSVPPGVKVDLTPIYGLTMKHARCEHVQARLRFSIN

Cytochrome P450 2C19 = Cytochrome P450 2C19 (Homo sapiens, UniProt P33261); assay: Competitive inhibition of CYP2C19 (unknown origin); assay type: ADME
Sequence of Cytochrome P450 2C19 (P33261 whole entry): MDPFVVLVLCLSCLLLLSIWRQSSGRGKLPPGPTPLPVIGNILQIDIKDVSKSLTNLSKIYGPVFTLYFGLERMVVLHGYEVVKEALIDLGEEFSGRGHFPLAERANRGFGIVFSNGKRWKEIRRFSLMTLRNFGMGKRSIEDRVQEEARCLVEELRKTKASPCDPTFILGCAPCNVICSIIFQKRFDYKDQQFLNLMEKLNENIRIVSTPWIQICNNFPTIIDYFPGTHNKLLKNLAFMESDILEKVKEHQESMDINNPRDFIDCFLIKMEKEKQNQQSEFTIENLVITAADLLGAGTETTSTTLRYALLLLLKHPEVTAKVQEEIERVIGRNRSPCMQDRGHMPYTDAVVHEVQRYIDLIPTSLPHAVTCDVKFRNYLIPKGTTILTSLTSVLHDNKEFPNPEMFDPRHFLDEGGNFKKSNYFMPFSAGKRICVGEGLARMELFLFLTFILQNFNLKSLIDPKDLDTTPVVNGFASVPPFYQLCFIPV

Sequence of Cytochrome P450 2D6 (P10635 whole entry): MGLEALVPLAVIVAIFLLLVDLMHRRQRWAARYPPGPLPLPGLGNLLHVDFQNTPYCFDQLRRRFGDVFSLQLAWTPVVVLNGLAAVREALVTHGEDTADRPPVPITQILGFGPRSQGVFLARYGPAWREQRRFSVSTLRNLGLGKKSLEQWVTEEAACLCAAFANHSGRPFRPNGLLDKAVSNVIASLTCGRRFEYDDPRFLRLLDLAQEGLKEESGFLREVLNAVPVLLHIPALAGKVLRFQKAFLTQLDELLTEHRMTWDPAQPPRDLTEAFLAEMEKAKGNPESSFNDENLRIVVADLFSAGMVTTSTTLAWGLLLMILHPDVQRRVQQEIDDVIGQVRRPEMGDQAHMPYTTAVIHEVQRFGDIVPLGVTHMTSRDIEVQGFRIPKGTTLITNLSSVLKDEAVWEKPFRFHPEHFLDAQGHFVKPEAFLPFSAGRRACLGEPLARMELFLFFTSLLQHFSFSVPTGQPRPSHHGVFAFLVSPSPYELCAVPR

Question: For `CC1=C(c2cccc(O)c2)[C@H](c2ccc(OCCN3CC(CF)C3)cc2)Oc2ccc(O)cc21`, which IC50 (Cytochrome P450 2D6) is on record?
Answer: > 10 µM

Question: What about the IC50 (Cytochrome P450 3A4) of the same compound?
Answer: > 10 µM

Question: And the inhibition [1]?
Answer: inactive

Question: What about the Activity [2] of the same compound?
Answer: Non-Toxic

Question: What about the IC50 (MCF7) of the same compound?
Answer: 0.0001 µM

Question: And the IC50 [3]?
Answer: 4.6 µM

Question: What about the Activity [4] of the same compound?
Answer: inactive

Question: And the Activity [5]?
Answer: inactive

Question: And the Activity (Rattus norvegicus)?
Answer: Active

Question: What about the Cmax [6] of the same compound?
Answer: 950 ng/mL

Question: What about the IC50 (Cytochrome P450 1A2) of the same compound?
Answer: > 10 µM

Question: What about the IC50 (Cytochrome P450 2C19) of the same compound?
Answer: > 10 µM
